Compound activity (PubChem BioAssay)
hK5 inh: human KLK5 protease inhibitors, primary screen, biochemical, 1536-well | Kallikrein-5 (Homo sapiens), Q9Y337 | recombinant hK5, fluorogenic AMC substrate cleavage | inhibition, % at 5 µM | 210,000 tested, 0.59% active;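 active means inhibition of 40% or more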
Target sequence (Q9Y337 67-293 limits assumed): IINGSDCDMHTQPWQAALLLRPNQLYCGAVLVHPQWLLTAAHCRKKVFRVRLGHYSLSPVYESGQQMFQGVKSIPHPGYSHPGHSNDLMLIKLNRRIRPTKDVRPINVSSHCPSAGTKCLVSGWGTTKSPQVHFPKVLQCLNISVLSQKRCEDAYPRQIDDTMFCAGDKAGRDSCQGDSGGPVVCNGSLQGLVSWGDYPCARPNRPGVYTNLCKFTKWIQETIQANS
Thrombin inh: human alpha-thrombin inhibitors, primary screen, counter-screen for coagulation protease inhibitor project, biochemical, 1536-well, fluorogenic AMC substrate; Prothrombin (Homo sapiens), P00734; Boc-VPR-AMC fluorogenic substrate cleavage; inhibition, % at 5 µM; 220,000 tested, 0.26% active; AID 1046, 2008;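 active means inhibition at or above 40%; inactive means inhibition below 40%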
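System – human alpha-thrombin · Medium – pH 7.5 Tris (50 mM) with NaCl 150 mM, Tween 20 0.05% · Compound – single-point dosing at 5 µM, 0.2% DMSO · Incubation – enzyme reaction carried out at room temperature · Technique – fluorescence of released AMC, ex 355 nm, em 460 nm · Read-out basis – % inhibition of thrombin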
m-calpain inh: inhibitors of pig calpain II, primary screen, biochemical, fluorogenic peptide substrate, 1536-well | inhibition, % at 16 µM | purified calpain II, 30 min | 220,000 tested, 0.37% active | AID 1236, 2008;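 active means inhibition above about 50%, limit read from the data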
FXIa inh 1536: human FXIa protease inhibitors, primary screen, biochemical, 1536-well; Coagulation factor XI (Homo sapiens), P03951; 220,000 tested, 0.14% active; purified FXIa, Boc-Glu-Ala-Arg-AMC fluorogenic substrate; inhibition, % at 5 µM;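 active means inhibition of at least 40%; inactive means inhibition below 40%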;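 further: fluorescence of freed AMC excited at 355 nm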
FXIIa inh 1536: human FXIIa protease inhibitors, primary screen, biochemical, 1536-well; Coagulation factor XII (Homo sapiens), P00748; purified FXIIa, Boc-QGR-AMC fluorogenic substrate, 2 h; inhibition, % at 5 µM; 220,000 tested, 0.3% active; AID 800, 2007; in the data active means inhibition above about 40%
Each line names hits and unclear results; the compound was inactive in the other large screens. Shown are actives, neighbours in structure and some others; about 1.4% of the full set was active somewhere.

Cn1c(=O)c2c(nc(SCC(=O)NCC3CCCO3)n2Cc2ccc(F)cc2)n(C)c1=O (centres undefined)	none
CCOc1cc(CNCc2cccnc2)ccc1OCC(=O)NC(C)(C)C	none
CC(C(=O)O)n1cc(Cl)cn1 (centres undefined)	hK5 inh 50.9
O=C(O)c1cc(Sc2ccc(Br)cc2)nc2ccccc12	hK5 inh 43.2
COc1ccc(OC)c(NC(=O)CCc2c[nH]c3ccccc23)c1	none
Fc1ccccc1N1CCN(Cc2nc(-c3ccc(Cl)cc3Cl)no2)CC1	hK5 inh 56
CN1C(=O)S/C(=C\c2ccccc2OCc2ccc(C(=O)O)cc2)C1=O	none
C/C(=N\OC(=O)NC(C)C)c1sc(-c2ccc(Cl)cc2)nc1C	hK5 inh 58
CCOc1ccc(Cl)cc1S(=O)(=O)N1CCN(c2ccc(F)cc2)CC1	m-calpain inh 59
O=C(NCc1ccncc1)c1ccc(Br)o1	FXIIa inh 1536 41
Cc1cc(N2CCN(c3ccccc3)CC2)nc(N)n1	none
Cc1cc(C)cc(OCC(=O)OCCN2C(=O)c3ccccc3C2=O)c1	none
COc1ccccc1CNC(=O)CSc1nc(C)cs1	none
CN1CCN(C(=O)c2cc3c(C(F)(F)F)nn(C)c3s2)CC1	hK5 inh 48
Cc1cc(C)nc(SCCS(=O)(=O)Cc2ccccc2)n1	hK5 inh 114.9
CC1=C(C(=O)OCC2CCCO2)C(c2ccc(C)cc2)C2=C(CCCC2=O)N1 (centres undefined)	none
CC1CN=C(N(C(=S)Nc2ccccc2)c2cccc(C(F)(F)F)c2)S1 (centres undefined)	none
S=C(Nc1ccc(Br)cc1Cl)Nn1cnnc1	none (no result: hK5 inh)
COc1cc(OC)cc(-n2nnnc2SCC(=O)Nc2ccc(C(C)=O)cc2)c1	Thrombin inh 89.2
CSC1=N/C(=C\c2ccc(C)o2)C(=O)S1	hK5 inh 102, Thrombin inh 104
CCN(CC)S(=O)(=O)c1ccc2c(c1)c(=O)c(C(=O)NCCOC)cn2C	none
CN(Cc1ccccc1)c1nc2c(c(=O)[nH]c(=O)n2C)n1CCCSc1ncccn1	FXIa inh 1536 41.9, FXIIa inh 1536 51.6
Cc1ccc(C)c(NC(=O)CN(C)C(=O)CCN2C(=O)c3ccccc3C2=O)c1	hK5 inh 53, FXIIa inh 1536 46
Cc1cc(C)nc(SCCS(=O)(=O)Cc2ccc(Cl)cc2)n1	none
CC(C)C(NC(=O)C(Cc1ccccc1)NC(=O)OCc1ccccc1)C(=O)O (centres undefined)	FXIa inh 1536 47
COc1ccc(CNC(=O)c2ccc(C(C)(C)C)cc2)cc1	none
O=c1cc(CSCc2ccc(Cl)cc2)[nH]c(=O)[nH]1	none
Cn1c(NCc2ccccc2)nc2c1c(=O)n(Cc1ccc(Br)cc1)c(=O)n2C	m-calpain inh 77.5
Cc1cc(-n2ccnc2)n2c(nc3ccccc32)c1C#N	FXIIa inh 1536 106.1
O=C(NC(=S)Nc1cc(C(F)(F)F)ccc1N1CCOCC1)c1ccco1	hK5 inh 42
COc1cccc(CNc2ccc3c(c2)ncn3C(C)C)c1OC	hK5 inh 58.0
CCOC(=O)C(C(=O)NCc1ccc(C)cc1)c1ncc(C(F)(F)F)cc1Cl (centres undefined)	none
CN(C)Cc1ccccc1COc1ccccc1	none
CCOC(=O)c1cnn(-c2ncnc3sc4c(c23)CCC4)c1N	Thrombin inh 49.5
CCCOc1ccc(C(=O)NC(C)C(=O)O)cc1 (centres undefined)	FXIIa inh 1536 40
NS(=O)(=O)c1ccc(CCNC(=O)CCCCCNc2nc(=S)[nH]c3ccccc23)cc1	none
O=C1N=C(N2CCN(c3ccccc3)CC2)S/C1=C/c1cccs1	none
O=C(COc1cccc2c1CCN(Cc1ccc(Br)cc1)C2=O)NCc1ccco1	none
Cc1oc(C)c(C(=O)O)c1C(=O)O	none
CCOC(=O)C1=C(CNC(C)(C)CC(C)(C)C)NC(=O)NC1c1cccc([N+](=O)[O-])c1 (centres undefined)	m-calpain inh 61 (no result: Thrombin inh)
O=C1NC(=S)S/C1=C\c1ccc(SCc2ccco2)o1	m-calpain inh 52
Cc1ccccc1Nc1nc(-c2sc(NC(=O)c3ccco3)nc2C)cs1	none
Cc1ccc(NS(=O)(=O)c2ccc3[nH]c(=O)sc3c2)cc1	none
